Data taken from ChEMBL document CHEMBL4513216, “Probing the Open Global Health Chemical Diversity Library for Multistage-Active Starting Points for Next-Generation Antimalarials” (ACS Infect Dis, 2020).

experiment: Toxicity liver stage against HepG2, at 10uM; format: cell-based; set-up: test concentration 10 uM, cell line HepG2-A16-CD81EGFP; conditions: human, HepG2-A16-CD81EGFP cells; read-out: INHIBITION
Outline: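 Uninfected HepG2-A16-CD81EGFP cells, 3 × 10^3 per well, 1536-well, plated on prespotted compound at 10 μM final, parasite-free screening media added to match infected plates; puromycin 10 μM positive, DMSO 0.5% negative; run in parallel with 48 h PbLuc assay at 37 °C, 5% CO2; viability by CellTiter-Glo luminescence, normalized to controls.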

| SMILES | cytotoxicity at 10 µM [%] |
| --- | --- |
| O=C(c1ccc2c(c1)OCO2)N1CCN2C(=O)NC[C@H]2C1 | 2.02 |
| Cc1nc(Nc2nncs2)cc(C2CCCN2C)n1 (stereo unspecified) | -22.6 |
| O=C(CN1CCCC1Cn1cncn1)NC(C1CC1)C1CC1 (stereo unspecified) | -12.8 |
| COc1ccc(CN2CCN(C(C)c3nc(C4CC4)no3)CC2)cc1 (stereo unspecified) | 4.31 |
| CCOCC1CN(Cc2cnn(C)c2)Cc2nn(CC3CC3)cc21 (stereo unspecified) | -75.9 |
| O=C(c1ccc(S(=O)(=O)NCc2ccon2)cc1)N1CCNCC1 | 2.59 |
| CCS(=O)(=O)c1ccccc1C(=O)N1CCCC(n2cccn2)C1 (stereo unspecified) | -29.9 |
| CC(C)c1nc(C2CCCN2Cc2ccon2)no1 (stereo unspecified) | -3.5 |
| CC(C)NC(=O)N1CCC2(CC1)CCn1c(C3CC3)cnc12 | 2.04 |
| CC(C)N(C)Cc1cnc2n1CCN(C(=O)Cc1ccsc1)C2 | -118 |
| Cn1cc(C(=O)N2CCCC(Cc3cncc4ccccc34)C2)cn1 (stereo unspecified) | -13.2 |
| CCn1cc(CN2CCCC(COc3ccc(F)cc3)C2)cn1 (stereo unspecified) | -59.6 |
| CN1CCCc2cc(CNC(=O)c3ccc(NC4CC4)nc3)ccc21 | -3.03 |
| CCc1cccc(NS(=O)(=O)c2cc(C)c(C(=O)O)s2)c1 | -1.23 |
| COc1cc(NC(=O)NCCO)ccc1N1CCOC1=O | -0.803 |
| O=C(c1ccncc1)N1CCc2c(COCC3CC3)cncc2C1 | -78.7 |
| Cc1ccoc1C(=O)NCC(Cc1ccc(F)cc1)C(N)=O (stereo unspecified) | -0.77 |
| COc1cc(NC(=O)NCC2CCCO2)cc(OC)c1OC (stereo unspecified) | -7.71 |
| O=C(O)CC1CN(S(=O)(=O)c2cccc(F)c2)c2ccccc21 (stereo unspecified) | -4.17 |
| O=C(O)C1CCCN(c2nc3c(-c4ccccc4)csc3c(=O)[nH]2)C1 (stereo unspecified) | -10.1 |
| COC(=O)C(C)(C)NC(=O)c1cc(COc2ccccc2OC)[nH]n1 | -4.83 |
| COCC1c2nnn(CC3CC3)c2CCN1C(=O)c1cccn1C (stereo unspecified) | -133 |
| COc1ccc2c(ccn2CC(=O)Nc2n[nH]c(C(C)C)n2)c1 | -6.72 |

| SMILES | cytotoxicity at 10 µM [%] |
| --- | --- |
| Cc1ccc(CC(=O)N2CCCC(n3ccnc3C(C)C)C2)cn1 (stereo unspecified) | -5.11 |
| COC(=O)C(NC(=O)c1ccc(C)cc1C)c1cccnc1 (stereo unspecified) | -41.9 |
| Cc1ccc(CNC(=O)CN2CCCC(Cn3cncn3)C2)s1 (stereo unspecified) | -1.78 |
| O=C(COC1CCCC1)NCCCn1nc2ccccn2c1=O | 5.78 |
| CCOC(=O)CSc1nnc(C(N)CC(C)C)o1 (stereo unspecified) | -8.32 |
| CC(C)c1nc(C2CCCN(C(=O)CCn3cncn3)C2)no1 (stereo unspecified) | -21.1 |
| COCC1(C(=O)N[C@H]2CN(c3ccnc(C)c3)C[C@@H]2C2CC2)CCC1 | -160 |
| Fc1ccc(OCc2nnc([C@H]3CCN(Cc4ccncc4)C3)o2)cc1 | -1.81 |
| COCc1nc(CN2C(=O)OC[C@@H]2C(C)C)no1 | -12.4 |
| CNc1cc(C2CCCNC2)nc(C)n1 (stereo unspecified) | 8.37 |
| CS(=O)(=O)N1CC[C@@H]2O[C@@H](COCC(=O)N3CCCC3)CC[C@@H]21 | -0.879 |
| Cc1ccc(C#N)cc1NC(=O)NC1CCCN(c2ncccn2)C1 (stereo unspecified) | -10.2 |
| Cc1cc(N2CCC(n3cc(CCCO)nn3)CC2)ccn1 | 3.6 |
| CC(c1ccco1)N(C(=O)CNc1ccc(C#N)cc1)C1CC1 (stereo unspecified) | 7.79 |
| COCC(NC(=O)NCc1ccc(C)c(F)c1)c1ccco1 (stereo unspecified) | 4.96 |
| Cc1cc(C(=O)NC(C)CC(=O)c2cccs2)n(C)n1 (stereo unspecified) | -0.0944 |
| Cc1csc(CCNC(=O)c2cc3c(nc2O)CCC(C)C3)n1 (stereo unspecified) | -3.91 |
| CN1CCC(Cc2noc(-c3cccc4c3OCC4)n2)CC1 | -4.71 |
| O=c1[nH]c(-c2ccccc2)nc2c1CCN(S(=O)(=O)N1CCCC1)C2 | 3.86 |
| Cc1ncsc1CN1CC[C@H]2OCC[C@@]2(C(=O)NC2CC2)C1 | 2.75 |
| CS(=O)(=O)N1CCO[C@@H]2CCN(Cc3ccncc3)CC[C@H]21 | 1.15 |
| CCNc1cc2c(nn1)CCN(C(=O)c1ccc3cc[nH]c3c1)C2 | -6.95 |
| N[C@H]1CN(S(=O)(=O)N2CCCC2)C[C@@H]1c1ccccc1 | 6.86 |

| SMILES | cytotoxicity at 10 µM [%] |
| --- | --- |
| CS(=O)(=O)c1ccccc1NC(=O)N[C@@H]1c2ccccc2C[C@@H]1O | -42.2 |
| O=C(c1cccnc1SCc1ccccc1)N1CCOCC1 | 4.74 |
| CCc1noc(C(C)N(C)CC(=O)Nc2ccc(Cl)c(C(F)(F)F)c2)n1 (stereo unspecified) | 50.1 |
| OCCN1CCC(c2cncc(-c3cccc(Cl)c3)n2)CC1 | -31.7 |
| CCCC(C#N)NC(=O)c1cc(Br)c2c(c1)OCCO2 (stereo unspecified) | -9.2 |
| COC(C(=O)N1CCN(Cc2noc(C)n2)CC1)c1ccccc1 (stereo unspecified) | -1.8 |
| CN(C)Cc1nnc2n1CCN(c1cnccn1)CC2 | -10.8 |
| CN(C)CC1CN(Cc2cc(Cl)cc3cccnc23)CCO1 (stereo unspecified) | 5.26 |
| CC(C)c1nc(C2CCCN2C(=O)c2ccc(C#N)cn2)no1 (stereo unspecified) | -3.19 |
| CC(NCC1CCN(CCO)CC1)c1cccc(Cl)c1 (stereo unspecified) | -12.5 |
| COc1ccc(NC(C)C(=O)NCCc2cccs2)cc1F (stereo unspecified) | -13.5 |
| COc1ccc(OC)c(CCNc2ncc(S(N)(=O)=O)s2)c1 | 3.75 |
| COCC(=O)N1CCN(c2cc(C)nc(C3CCCN3C(C)=O)c2)CC1 (stereo unspecified) | 1.86 |
| COCCCN1CCN(C(=O)C(c2cccc(F)c2)N(C)C)CC1 (stereo unspecified) | -13.1 |
| CS(=O)(=O)c1ccc(CNC(=O)Nc2cn[nH]c2)cc1 | -1.88 |
| COc1c(CNC2CCc3c(F)cccc32)c(C)nn1C (stereo unspecified) | 0.665 |
| CNC(=O)c1noc(CN2CC[C@](C)(O)[C@H](C)C2)n1 | -37.5 |
| CN(CCOc1cccc(F)c1)CC(=O)Nc1ccncc1 | 9.16 |
| CO[C@@H]1CCN(c2nnc(C)s2)C[C@@H]1Cc1ccccc1 | 10.5 |
| Cc1ccc(CC(=O)N2CCN(CC(O)C(C)(C)C)CC2)cn1 (stereo unspecified) | -4.51 |
| COc1cccc(NC(=O)NC2(c3noc(CN(C)C)n3)CCCC2)c1 | 2.6 |
| COc1ccc(-c2noc(C3=NN(C)C(=O)CC3)n2)cc1OC | -0.51 |
| N#Cc1cc(NC(=O)c2ccsc2)ccc1N1CCC(O)CC1 | 4.77 |

| SMILES | cytotoxicity at 10 µM [%] |
| --- | --- |
| CC(C)N1CCC(Nc2ccn(CCC#N)n2)C1=O (stereo unspecified) | 15.7 |
| COc1ccc(-n2nc(C(C)C)nc2Cn2cncn2)cc1 | 4.22 |
| CN(Cc1cccnc1)C1COC2(CCN(Cc3nccs3)CC2)C1 (stereo unspecified) | 6.37 |
| CC(c1ccon1)N(C)Cc1cc(O)c2cc(F)ccc2n1 (stereo unspecified) | 5.5 |
| Cc1cccc(CN2CCN(c3ncnc4[nH]cnc34)CC2CCO)n1 (stereo unspecified) | -3.09 |
| CN(C)C(=O)NCc1ncn2c1CN(Cc1cccs1)CCC2 | 8.07 |
| O=S(=O)(NCc1ccc(S(=O)(=O)N2CCCC2)s1)c1cc(Cl)cc(Cl)c1 | -11.1 |
| COCCn1cc(NC(=O)N(CCC(N)=O)Cc2ccccc2)cn1 | -4.72 |
| CC(C(=O)NC1CC1)S(=O)(=O)c1cc2c(cc1Cl)OCCO2 (stereo unspecified) | -13.9 |
| Cc1ncc(CNC(=O)Cc2ccsc2)c(C2CCCN2C)n1 (stereo unspecified) | -1.25 |
| Cc1cc(CNC(=O)NCC(O)c2cccc(C(F)(F)F)c2)no1 (stereo unspecified) | -6.79 |
| CN1CCN(Cc2cnn(-c3ccc(F)cc3)c2)[C@H]2CS(=O)(=O)C[C@H]21 | 12.8 |
| OC1(CN2CCc3nnc(Cc4cccnc4)n3CC2)CCCNC1 (stereo unspecified) | 21.7 |
| CN1CCC2(C=C(C(=O)N3CCCC3)c3ccccc32)CC1 | 1.97 |
| Cc1ccccc1C1(CNc2nnc(C)c(C)c2C#N)CCOCC1 | -2.1 |
| COc1cccc2c1OCC(Cc1cc(C(N)=O)ccn1)C2 (stereo unspecified) | 5.83 |
| CC1CCCN(CCNC(=O)c2ccn(-c3ccccc3)n2)C1 (stereo unspecified) | -3.81 |
| Cc1csc(N2CCCN(C(=O)c3c(C)noc3C)CC2)n1 | -10.6 |
| CC(C)c1nc(C(=O)N2CCCC(n3cncn3)C2)c[nH]1 (stereo unspecified) | -2.48 |
| COc1ccnc(CN2CCCC(CCc3ccc(F)cc3)C2)c1OC (stereo unspecified) | 50.4 |
| COC(=O)c1ccc(N2CCN(C(=O)c3cc(C)on3)C(C)C2)cc1 (stereo unspecified) | -7.85 |
| CN(Cc1cn2c(n1)CN(Cc1ccc(F)cc1)CC2)Cc1ccco1 | -77 |
| Nc1ncccc1C(=O)NCc1ccc(Br)cc1 | 35.7 |

| SMILES | cytotoxicity at 10 µM [%] |
| --- | --- |
| O=C(COC[C@@H]1CC[C@H]2[C@H](CCN2Cc2ccco2)O1)N1CCCC1 | -161 |
| NC(=O)COc1ccc(C2NC(=O)CN2Cc2ccc(Br)cc2)cc1 (stereo unspecified) | -7.38 |
| Cc1nnc2n1CCN(C(=O)c1cnc3c(cnn3C(C)C)c1)C2 | -6.69 |
| Cc1nsc(N2CCN(CC(=O)N(C3CC3)C(C)C3CC3)CC2)n1 (stereo unspecified) | -12.4 |
| Cc1nc(S(=O)(=O)N2CCSCC2)cn1C | -9.09 |
| CC(C)NC(=O)Nc1ccc(CNCc2cccc(OC(F)F)c2)cc1 | -7.96 |
| Cc1occc1CNC(=O)N1CCC(Cc2cnn(C)c2)C1 (stereo unspecified) | -11.1 |
| Cc1nn(C)c(Oc2ccccc2)c1CNC1CCOc2ccccc21 (stereo unspecified) | 4.88 |
| COc1cccc(C(=O)N2C[C@@H](CN(C)CCO)[C@@H](CO)C2)c1C | -4.17 |
| c1ccc(OCc2nc(CNCCn3cccn3)cs2)cc1 | 7.53 |
| CCCN1CCC2(Cc3ccccc3NC2=O)C1 (stereo unspecified) | 14.5 |
| CCN(CC)S(=O)(=O)NC(C)C(=O)N(C)C (stereo unspecified) | 9.55 |
| COc1ccc(CCCN(C)C(=O)c2cc(C(C)=O)c[nH]2)cc1OC | 2.24 |
| O=C(c1ncoc1C1CC1)N1CCN(CCOc2ccccc2)CC1 | -6.93 |
| CN(Cc1ccccc1O)C(=O)Nc1cc(F)cc(N2CCCC2)c1 | 7.93 |
| Cc1ccc(C(=O)NS(C)(=O)=O)cc1S(C)(=O)=O | 4 |
| CCn1cc(NC(=O)C2CCN(Cc3nc(C)c(C)s3)CC2)cn1 | 6.37 |
| O=C(NCCCO)Nc1cccc(I)c1 | -6.1 |
| CCCc1cc(C(=O)N(Cc2cccnc2)C2CCCCC2)[nH]n1 | -11.2 |
